Source: ChEMBL document CHEMBL1773037, “Evaluation of superior BACE1 cleavage sequences containing unnatural amino acids” (Bioorg Med Chem, 2011)
Calls of active or inactive are those of the source. No cut-off for these calls is given here. Non-standard residues stand in square brackets, D forms with d. Residues, ends and D or L forms follow the SMILES beside them. 2Thi = N[C@@H](Cc1cccs1)C(=O)O; Cha = N[C@@H](CC1CCCCC1)C(=O)O; Cit = NC(=O)NCCC[C@H](N)C(=O)O; Phg = N[C@H](C(=O)O)c1ccccc1; Tle = CC(C)(C)[C@H](N)C(=O)O; Nva = CCC[C@H](N)C(=O)O; Abu = CC[C@H](N)C(=O)O

Assays:
[1] = target: Beta-secretase 1 (Homo sapiens) (UniProt P56817); experiment: Activity of recombinant BACE assessed as substrate cleavage at 300 uM after 3 hrs by HPLC analysis
Chain of Beta-secretase 1 (Homo sapiens) (P56817 whole entry, the tested form may be a part): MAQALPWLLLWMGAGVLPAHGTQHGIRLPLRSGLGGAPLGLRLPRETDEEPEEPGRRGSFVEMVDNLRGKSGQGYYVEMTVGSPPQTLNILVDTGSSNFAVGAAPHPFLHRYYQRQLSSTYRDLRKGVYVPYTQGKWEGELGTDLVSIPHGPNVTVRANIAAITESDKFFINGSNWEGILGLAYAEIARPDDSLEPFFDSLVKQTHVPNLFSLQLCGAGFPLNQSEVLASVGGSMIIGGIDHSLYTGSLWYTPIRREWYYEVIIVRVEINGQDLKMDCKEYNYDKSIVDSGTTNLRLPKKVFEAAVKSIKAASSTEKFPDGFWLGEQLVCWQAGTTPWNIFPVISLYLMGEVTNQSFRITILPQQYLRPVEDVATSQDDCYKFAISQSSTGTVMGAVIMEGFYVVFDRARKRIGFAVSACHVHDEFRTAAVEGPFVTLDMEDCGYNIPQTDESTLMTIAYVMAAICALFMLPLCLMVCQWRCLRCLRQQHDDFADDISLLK
Method in brief: (§1)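 Individually synthesized, purified substrates at 300 µM in 40 mM AcONa buffer, pH 4.5, 37 °C. rBACE1 used at 60 nM (P1, P4 substrates), 30 nM (P2, P3 substrates) or 10 nM (P1' substrates and the dodecapeptide). Aliquots taken at 0, 1 and 3 h, quenched with 7 M GuHCl, and the decrease in each substrate peak monitored by HPLC.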

[2] = target: Beta-secretase 1 (Homo sapiens) (UniProt P56817); experiment: Activity of recombinant BACE assessed as retention time of C-terminal fragment by HPLC method
[3] = target: Beta-secretase 1 (Homo sapiens) (UniProt P56817); experiment: Activity of recombinant BACE assessed as retention time of substrate by HPLC method
[4] = target: Beta-secretase 1 (Homo sapiens) (UniProt P56817); experiment: Activity of recombinant BACE assessed as substrate cleavage upto 3 hrs by HPLC analysis; method in brief: as §1
[5] = target: Beta-secretase 1 (Homo sapiens) (UniProt P56817); experiment: Activity of recombinant BACE assessed as retention time of N-terminal fragment by HPLC method
[6] = target: Beta-secretase 1 (Homo sapiens) (UniProt P56817); experiment: Activity of recombinant BACE assessed as substrate cleavage after 1 hr by HPLC analysis

| SMILES | Activity [1] | retention time [2] | retention time [3] | Activity [4] | retention time [5] | Activity [6] |
| --- | --- | --- | --- | --- | --- | --- |
| CCC[C@H](NC(=O)[C@H](CC(N)=O)NC(=O)[C@@H](NC(=O)[C@H](CCC(=O)O)NC(=O)[C@H](CO)NC(=O)[C@@H](N)[C@@H](C)CC)C(C)C)C(=O)N[C@@H](CC(=O)O)C(=O)N[C@@H](C)C(=O)N[C@@H](CCC(=O)O)C(=O)N[C@@H](Cc1ccccc1)C(=O)N[C@@H](CCCNC(=N)N)C(=O)N[C@@H](Cc1cnc[nH]1)C(N)=O (H-ISEVN[Nva]DAEFRH-NH2) | Active | 0.217 h | 0.45 h | – | – | – |
| CCC[C@H](NC(=O)[C@H](Cc1cccs1)NC(=O)[C@H](Cc1cccs1)NC(=O)[C@@H](NC(=O)[C@H](CCC(=O)O)NC(=O)[C@H](CO)NC(=O)[C@@H](N)[C@@H](C)CC)[C@@H](C)CC)C(=O)N[C@@H](C)C(=O)N[C@@H](CCC(=O)O)C(=O)N[C@@H](Cc1ccccc1)C(=O)N[C@@H](CCCNC(=N)N)C(=O)N[C@@H](Cc1cnc[nH]1)C(N)=O (H-ISEI[2Thi][2Thi][Nva]AEFRH-NH2) | – | – | 0.658 h | 90% | – | – |
| CC[C@H](NC(=O)[C@H](CC(N)=O)NC(=O)[C@@H](NC(=O)[C@H](CCC(=O)O)NC(=O)[C@H](CO)NC(=O)[C@@H](N)[C@@H](C)CC)C(C)C)C(=O)N[C@@H](CC(=O)O)C(=O)N[C@@H](C)C(=O)N[C@@H](CCC(=O)O)C(=O)N[C@@H](Cc1ccccc1)C(=O)N[C@@H](CCCNC(=N)N)C(=O)N[C@@H](Cc1cnc[nH]1)C(N)=O (H-ISEVN[Abu]DAEFRH-NH2) | Active | 0.217 h | 0.409 h | – | – | – |
| CC[C@H](C)[C@H](N)C(=O)N[C@@H](CO)C(=O)N[C@@H](CCC(=O)O)C(=O)N[C@H](C(=O)N[C@@H](CC(N)=O)C(=O)N[C@H](C(=O)N[C@@H](CC(=O)O)C(=O)N[C@@H](C)C(=O)N[C@@H](CCC(=O)O)C(=O)N[C@@H](Cc1ccccc1)C(=O)N[C@@H](CCCNC(=N)N)C(=O)N[C@@H](Cc1cnc[nH]1)C(N)=O)C(C)(C)C)C(C)C (H-ISEVN[Tle]DAEFRH-NH2) | – | 0.217 h | 0.479 h | – | – | – |
| CC[C@H](C)[C@H](N)C(=O)N[C@@H](CO)C(=O)N[C@@H](CCC(=O)O)C(=O)N[C@H](C(=O)N[C@@H](CC(N)=O)C(=O)N[C@@H](Cc1cccs1)C(=O)N[C@@H](CC(=O)O)C(=O)N[C@@H](C)C(=O)N[C@@H](CCC(=O)O)C(=O)N[C@@H](Cc1ccccc1)C(=O)N[C@@H](CCCNC(=N)N)C(=O)N[C@@H](Cc1cnc[nH]1)C(N)=O)C(C)C (H-ISEVN[2Thi]DAEFRH-NH2) | 70% | 0.217 h | 0.483 h | – | 0.429 h | – |
| CC[C@H](C)[C@H](N)C(=O)N[C@@H](CO)C(=O)N[C@@H](CCC(=O)O)C(=O)N[C@H](C(=O)N[C@@H](CC(=O)O)C(=O)N[C@@H](CC(C)C)C(=O)N[C@@H](CC(=O)O)C(=O)N[C@@H](C)C(=O)N[C@@H](CCC(=O)O)C(=O)N[C@@H](Cc1ccccc1)C(=O)N[C@@H](CCCNC(=N)N)C(=O)N[C@@H](Cc1cnc[nH]1)C(N)=O)C(C)C (H-ISEVDLDAEFRH-NH2) | Active | – | 0.49 h | – | – | – |
| CC[C@H](C)[C@H](N)C(=O)N[C@@H](CO)C(=O)N[C@@H](CCC(=O)O)C(=O)N[C@H](C(=O)N[C@@H](CC(N)=O)C(=O)N[C@@H](CC(C)C)C(=O)N[C@@H](CC(=O)O)C(=O)N[C@@H](C)C(=O)N[C@@H](CCC(=O)O)C(=O)N[C@@H](Cc1ccccc1)C(=O)N[C@@H](CCCNC(=N)N)C(=O)N[C@@H](Cc1cnc[nH]1)C(N)=O)C(C)C (H-ISEVNLDAEFRH-NH2) | 50% | 0.217 h | 0.487 h | 10% | 0.429 h | – |
| CC[C@H](C)[C@H](N)C(=O)N[C@@H](CO)C(=O)N[C@@H](CCC(=O)O)C(=O)N[C@H](C(=O)N[C@@H](CC(N)=O)C(=O)N[C@@H](CCCNC(N)=O)C(=O)N[C@@H](CC(=O)O)C(=O)N[C@@H](C)C(=O)N[C@@H](CCC(=O)O)C(=O)N[C@@H](Cc1ccccc1)C(=O)N[C@@H](CCCNC(=N)N)C(=O)N[C@@H](Cc1cnc[nH]1)C(N)=O)C(C)C (H-ISEVN[Cit]DAEFRH-NH2) | Active | 0.217 h | 0.344 h | – | – | – |
| CC[C@H](C)[C@H](N)C(=O)N[C@@H](CO)C(=O)N[C@@H](CCC(=O)O)C(=O)N[C@H](C(=O)N[C@@H](CC(N)=O)C(=O)N[C@H](C(=O)N[C@@H](CC(=O)O)C(=O)N[C@@H](C)C(=O)N[C@@H](CCC(=O)O)C(=O)N[C@@H](Cc1ccccc1)C(=O)N[C@@H](CCCNC(=N)N)C(=O)N[C@@H](Cc1cnc[nH]1)C(N)=O)c1ccccc1)C(C)C (H-ISEVN[Phg]DAEFRH-NH2) | Active | 0.217 h | 0.459 h | – | – | – |
| CC[C@H](C)[C@H](N)C(=O)N[C@@H](CO)C(=O)N[C@H](C(=O)N[C@H](C(=O)N[C@@H](CC(N)=O)C(=O)N[C@@H](CC(C)C)C(=O)N[C@@H](CC(=O)O)C(=O)N[C@@H](C)C(=O)N[C@@H](CCC(=O)O)C(=O)N[C@@H](Cc1ccccc1)C(=O)N[C@@H](CCCNC(=N)N)C(=O)N[C@@H](Cc1cnc[nH]1)C(N)=O)C(C)C)c1ccccc1 (H-IS[Phg]VNLDAEFRH-NH2) | Active | – | 0.582 h | – | – | – |
| CC[C@H](C)[C@H](N)C(=O)N[C@@H](CCCCN)C(=O)N[C@H](C(=O)N[C@@H](CCC(=O)O)C(=O)N[C@@H](CCC(=O)O)C(=O)N[C@H](C(=O)N[C@@H](CO)C(=O)N[C@@H](CCC(=O)O)C(=O)N[C@H](C(=O)N[C@@H](CC(N)=O)C(=O)N[C@@H](CC(C)C)C(=O)N[C@@H](CC(=O)O)C(=O)N[C@@H](C)C(=O)N[C@@H](CCC(=O)O)C(=O)N[C@@H](Cc1ccccc1)C(=O)N[C@@H](CCCNC(=N)N)C(=O)N[C@@H](Cc1cnc[nH]1)C(=O)N[C@@H](CC(=O)O)C(=O)N[C@@H](CO)C(=O)NCC(N)=O)C(C)C)[C@@H](C)CC)[C@@H](C)O | – | 0.082 h | 0.297 h | – | 0.289 h | 20% |
| CC[C@H](C)[C@H](N)C(=O)N[C@@H](CO)C(=O)N[C@@H](CCC(=O)O)C(=O)N[C@H](C(=O)N[C@@H](CC(N)=O)C(=O)N[C@@H](CC1CCCCC1)C(=O)N[C@@H](CC(=O)O)C(=O)N[C@@H](C)C(=O)N[C@@H](CCC(=O)O)C(=O)N[C@@H](Cc1ccccc1)C(=O)N[C@@H](CCCNC(=N)N)C(=O)N[C@@H](Cc1cnc[nH]1)C(N)=O)C(C)C (H-ISEVN[Cha]DAEFRH-NH2) | – | 0.217 h | 0.573 h | – | – | – |
| CC[C@H](C)[C@H](N)C(=O)N[C@@H](CO)C(=O)N[C@@H](CCCNC(N)=O)C(=O)N[C@H](C(=O)N[C@@H](CC(N)=O)C(=O)N[C@@H](CC(C)C)C(=O)N[C@@H](CC(=O)O)C(=O)N[C@@H](C)C(=O)N[C@@H](CCC(=O)O)C(=O)N[C@@H](Cc1ccccc1)C(=O)N[C@@H](CCCNC(=N)N)C(=O)N[C@@H](Cc1cnc[nH]1)C(N)=O)C(C)C (H-IS[Cit]VNLDAEFRH-NH2) | Active | – | 0.474 h | – | – | – |
| CC[C@H](NC(=O)[C@H](CC(C)C)NC(=O)[C@H](CC(N)=O)NC(=O)[C@@H](NC(=O)[C@H](CCC(=O)O)NC(=O)[C@H](CO)NC(=O)[C@@H](N)[C@@H](C)CC)C(C)C)C(=O)N[C@@H](C)C(=O)N[C@@H](CCC(=O)O)C(=O)N[C@@H](Cc1ccccc1)C(=O)N[C@@H](CCCNC(=N)N)C(=O)N[C@@H](Cc1cnc[nH]1)C(N)=O (H-ISEVNL[Abu]AEFRH-NH2) | Active | – | 0.585 h | – | – | – |
